Results taken from ChEMBL document CHEMBL4428115, “Molecular docking studies, biological and toxicity evaluation of dihydroisoquinoline derivatives as potential anticancer agents” (Bioorg Med Chem, 2016).
pIC50: −log10 of the molar value. The source made the active and inactive calls. The rule behind the calls is not given here.

Assays:
[1] = Antiproliferative activity against HLMEC after 72 hrs by SRB assay; parameters: species or system Homo sapiens
In short: (§1)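 Adherent cells plated at 1 × 10^4 per well 24 h before treatment, then exposed 72 h to compounds diluted from 20 mg/mL DMSO stock (0.01–1000 µg/mL). Fixed in cold 50% TCA at 4°C for 1 h, stained with 0.4% sulforhodamine B, bound dye extracted with 10 mM Tris, OD at 540 nm. Triplicates, 3–5 experiments; IC50 per experiment, mean ± SD.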

[2] = test system: MCF7; assay: Antiproliferative activity against human MCF7 cells at 290 uM after 72 hrs by SRB assay; type: functional
In short: (§2)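 SRB test of adherent cells after 72 h exposure at the highest concentration, 100 µg/ml (290 µM). Cells plated at 1 × 10^4 per well 24 h before treatment; TCA fixation, 0.4% SRB staining, OD 540 nm. Result expressed as % inhibition of proliferation.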

[3] = test system: HL60/MX2; assay: Antiproliferative activity against human HL60/MX2 cells at 290 uM after 72 hrs by MTT assay; type: functional, cell-based
In short: (§3)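 MTT read-out in leukemia cells exposed 72 h to the highest concentration, 100 µg/ml (290 µM), expressed as % proliferation inhibition. Cells seeded at 1 × 10^4 per well 24 h beforehand; MTT for 4 h, DMF/SDS lysis, 570 nm.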

[4] = test system: HL-60; assay: Antiproliferative activity against human HL60 cells at 290 uM after 72 hrs by MTT assay; type: functional, cell-based; in short: as §3
[5] = test system: BALB/3T3; assay: Antiproliferative activity against mouse BALB/3T3 cells after 72 hrs by SRB assay; type: cell-based; conditions: BALB/3T3, 72 h; in short: as §1
[6] = test system: MCF7; assay: Antiproliferative activity against human MCF7 cells after 72 hrs by SRB assay; type: functional, cell-based; conditions: MCF7, 72 h; in short: as §1
[7] = test system: HL60/MX2; assay: Antiproliferative activity against human HL60/MX2 cells after 72 hrs by MTT assay; type: functional, cell-based; conditions: HL60/MX2, 72 h
In short: (§4)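 Leukemia cells seeded at 1 × 10^4 per well 24 h before adding compounds (0.01–1000 µg/mL from DMSO stock), exposed 72 h. MTT (5 mg/mL stock) added for 4 h, then DMF/SDS lysis mixture; absorbance at 570 nm read after 24 h. Triplicates per experiment, 3–5 repeats; IC50 calculated per experiment, reported as mean ± SD.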

[8] = test system: HL-60; assay: Antiproliferative activity against human HL60 cells after 72 hrs by MTT assay; type: functional, cell-based; conditions: HL-60, 72 h; in short: as §4
[9] = test system: MCF10; assay: Antiproliferative activity against human MCF10 cells after 72 hrs by SRB assay; type: cell-based; conditions: MCF10, 72 h; in short: as §1
[10] = Antiproliferative activity against HLMEC at 290 uM after 72 hrs by SRB assay; conditions: human; in short: as §2
[11] = test system: BALB/3T3; assay: (§5) Antiproliferative activity against mouse BALB/3T3 cells at 290 uM after 72 hrs by SRB assay; type: cell-based; conditions: balb/3t3, 72 h, 290 µM; in short: as §2
[12] = test system: MCF10; assay: (§6) Antiproliferative activity against human MCF10 cells at 290 uM after 72 hrs by SRB assay; type: cell-based; conditions: mcf10, 72 h, 290 µM; in short: as §2
[13] = Antiproliferative activity against human LoVo/DX cells at 290 uM; type: functional; conditions: read-out: GI
[14] = test system: A549; assay: Antiproliferative activity against human A549 cells at 290 uM; type: functional; conditions: read-out: GI
[15] = test system: LoVo; assay: Antiproliferative activity against human LoVo cells at 290 uM; type: functional; conditions: read-out: GI
[16] = as §5; type: cell-based; conditions: BALB/3T3 cells, read-out: GI; in short: as §2
[17] = as §6; type: cell-based; conditions: MCF10 cells, read-out: GI; in short: as §2

SMILES | pIC50 [1] | growth inhibition (GI) [2] | growth inhibition (GI) [3] | growth inhibition (GI) [4] | pIC50 [5] | pIC50 [6] | pIC50 [9] | Activity [11] | also measured
CCOC(=O)C(Cc1cc(OCc2ccccc2)cc(OCc2ccccc2)c1)(NC=O)C(=O)OCC | 4.33 | inactive | inactive | inactive | 4.16 | – | – | – | –
O=C(O)C1Cc2cc(O)c(O)cc2C=N1 (stereo not given) | 2.81 | – | inactive | inactive | 2.74 | 2.91 | – | – | –
O=C(O)C1Cc2cc(O)c(O)c(O)c2C=N1 (stereo not given) | 3.83 | – | – | – | 3.63 | 4.07 | 3.60 | – | pIC50 [7]: 3.83; pIC50 [8]: 3.91
COc1cc2c(cc1OC)CCC(C(=O)OCc1ccccc1)(C(=O)OCc1ccccc1)N=C2 | 3.18 | – | – | inactive | 3.03 | 3.13 | – | – | –
C[C@@]1(C(=O)O)Cc2cc(O)c(O)cc2C2C(Cl)C(=O)N21 (stereo not given in full) | 2.94 | – | inactive | inactive | 2.71 | 2.92 | 2.71 | – | –
O=C(O)C1Cc2cc(O)cc(O)c2C=N1 (stereo not given) | – | inactive | inactive | inactive | – | – | – | Non-Toxic | Activity [10]: Non-Toxic; Activity [12]: Non-Toxic
O=C(O)C1Cc2cc(O)c(O)c(I)c2C=N1 (stereo not given) | 3.51 | – | inactive | inactive | – | 3.47 | 3.05 | Non-Toxic | –
O=C(O)C1CCc2cc(O)c(O)cc2C=N1 (stereo not given) | 2.80 | – | inactive | inactive | – | 2.77 | 2.48 | Non-Toxic | –
O=C(O)C1Cc2cc(O)c(I)cc2C=N1 (stereo not given) | – | inactive | inactive | inactive | – | – | – | Non-Toxic | Activity [10]: Non-Toxic; Activity [12]: Non-Toxic
O=C(O)C1Cc2c(O)c(O)cc(Br)c2C=N1 (stereo not given) | 3.25 | – | – | – | 2.90 | 3.18 | 2.84 | – | pIC50 [7]: 3.61; pIC50 [8]: 3.99
O=C(O)C1Cc2cc(O)c(Br)c(O)c2C=N1 (stereo not given) | – | inactive | inactive | inactive | – | – | – | Non-Toxic | Activity [10]: Non-Toxic; Activity [12]: Non-Toxic
CC(C)C[C@H](NC(=O)[C@@H](O)[C@H](N)Cc1ccccc1)C(=O)O [UBENIMEX] | – | – | – | – | – | 3.83 | – | – | inhibition of growth at 290 µM ([2]; MCF7, 72 h, read-out: GI): 63.8%; inhibition of growth at 290 µM [13]: 26.9%; inhibition of growth at 290 µM [14]: 48%; inhibition of growth at 290 µM [15]: 54.8%; inhibition at 72 h, 290 µM [16]: 37.7%; inhibition at 72 h, 290 µM [17]: 26.9%
O=C(O)C1Cc2cc(O)c(O)c(Br)c2C=N1 (stereo not given) | 3.90 | – | inactive | – | 3.74 | 3.65 | 3.04 | – | pIC50 [8]: 3.81
